In ChEMBL document CHEMBL4145652, “Chemoenzymatic Synthesis and Pharmacological Characterization of Functionalized Aspartate Analogues As Novel Excitatory Amino Acid Transporter Inhibitors” (J Med Chem, 2018):
The source made the active and inactive calls. The calls are words filed in the database; no cut-off is given here.

Legend:
Assay type in all cases: cell-based
[1] = target: T1, Excitatory amino acid transporter 1 (Homo sapiens, UniProt P43003); assay: Inhibition of human EAAT1 expressed in HEK293 cells assessed as reduction in [3H]-D-Asp uptake incubated for 4 mins by scintillation counting method
In short: (§1)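 HEK293 cells stably expressing human EAAT1, EAAT2 or EAAT3 were plated 16–24 h before the assay. Cells were washed and incubated with 100 nM [3H]-D-Asp plus graded compound concentrations in HBSS/20 mM HEPES/CaCl2/MgCl2, pH 7.4, for 4 min at 37 °C. Uptake was in the linear range at this time. Cells were washed ice-cold and counted by scintillation. IC50 came from a Hill-equation fit. Three or four independent assays in duplicate.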

[2] = target: T1, Excitatory amino acid transporter 1; assay: Potency index, ratio of IC50 for DL-TBOA to IC50 for test compound for inhibition of human EAAT1 expressed in HEK293 cells assessed as reduction in [3H]-D-Asp uptake incubated for 4 mins by scintillation counting method
In short: (§2)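 Stable HEK293 lines expressing human transporter, plated on poly-D-lysine 16–24 h before assay. Washed cells were given HBSS/20 mM HEPES/1 mM CaCl2/1 mM MgCl2, pH 7.4, with 100 nM [3H]-D-Asp plus graded inhibitor for 4 min at 37 °C. Nonspecific uptake was taken with 3 mM L-Glu. IC50 came from a Hill fit; index = DL-TBOA IC50 ÷ test IC50. Three or four independent runs in duplicate.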

[3] = target: T2, Excitatory amino acid transporter 3 (Homo sapiens, UniProt P43005); assay: Inhibition of human EAAT3 expressed in HEK293 cells assessed as reduction in [3H]-D-Asp uptake incubated for 4 mins by scintillation counting method; in short: as §1
T2 sequence (P43005 whole entry): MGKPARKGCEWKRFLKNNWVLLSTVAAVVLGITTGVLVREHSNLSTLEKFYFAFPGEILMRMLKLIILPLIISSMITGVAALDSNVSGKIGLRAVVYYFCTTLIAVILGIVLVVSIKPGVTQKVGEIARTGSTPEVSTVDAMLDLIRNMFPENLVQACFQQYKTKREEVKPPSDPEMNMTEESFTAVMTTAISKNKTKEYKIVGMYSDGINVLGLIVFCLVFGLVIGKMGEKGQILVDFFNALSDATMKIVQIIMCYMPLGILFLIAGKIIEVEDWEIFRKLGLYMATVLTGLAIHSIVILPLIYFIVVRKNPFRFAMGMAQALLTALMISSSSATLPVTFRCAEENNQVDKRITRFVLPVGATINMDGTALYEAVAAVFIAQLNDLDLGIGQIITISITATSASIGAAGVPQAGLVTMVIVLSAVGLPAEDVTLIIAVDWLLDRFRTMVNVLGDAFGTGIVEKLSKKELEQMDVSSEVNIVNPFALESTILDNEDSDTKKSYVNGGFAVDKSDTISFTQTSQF

[4] = target: T3, Excitatory amino acid transporter 2 (Homo sapiens, UniProt P43004); assay: Potency index, ratio of IC50 for WAY-213613 to IC50 for test compound for inhibition of human EAAT2 expressed in HEK293 cells assessed as reduction in [3H]-D-Asp uptake incubated for 4 mins by scintillation counting method
[5] = target: T4, Excitatory amino acid transporter 4 (Rattus norvegicus) (UniProt O35921); assay: Potency index, ratio of IC50 for DL-TBOA to IC50 for test compound for inhibition of rat EAAT4 expressed in tsA201 cells assessed as reduction in [3H]-D-Asp uptake incubated for 4 mins by scintillation counting method
T4 sequence (whole entry): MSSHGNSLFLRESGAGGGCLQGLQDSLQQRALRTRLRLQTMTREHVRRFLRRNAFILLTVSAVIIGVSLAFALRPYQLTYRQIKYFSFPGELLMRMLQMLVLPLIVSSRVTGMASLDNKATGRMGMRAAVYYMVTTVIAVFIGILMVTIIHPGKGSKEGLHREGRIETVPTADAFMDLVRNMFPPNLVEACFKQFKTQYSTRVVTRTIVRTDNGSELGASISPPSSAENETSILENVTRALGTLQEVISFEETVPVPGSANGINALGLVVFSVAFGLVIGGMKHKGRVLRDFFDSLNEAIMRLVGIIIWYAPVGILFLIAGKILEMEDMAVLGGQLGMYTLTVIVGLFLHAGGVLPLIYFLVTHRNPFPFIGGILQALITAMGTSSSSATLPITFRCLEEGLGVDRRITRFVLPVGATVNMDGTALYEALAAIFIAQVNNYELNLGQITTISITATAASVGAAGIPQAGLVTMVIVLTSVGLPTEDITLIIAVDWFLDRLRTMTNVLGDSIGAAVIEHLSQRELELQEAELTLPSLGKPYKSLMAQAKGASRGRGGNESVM
In short: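 Stable rat EAAT4 tsA201 line induced with 1 µg/mL tetracycline on plating, 16–24 h before assay. Uptake used 100 nM [3H]-D-Asp with graded inhibitor in HEPES-buffered HBSS, pH 7.4, for 4 min at 37 °C. 3 mM L-Glu defined nonspecific uptake. Scintillation counts were Hill-fitted for IC50; index = DL-TBOA IC50 ÷ test IC50. Three or four independent runs in duplicate.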

[6] = target: T1, Excitatory amino acid transporter 1; assay: Potency index, ratio of IC50 for WAY-213613 to IC50 for test compound for inhibition of human EAAT1 expressed in HEK293 cells assessed as reduction in [3H]-D-Asp uptake incubated for 4 mins by scintillation counting method
[7] = target: T4, Excitatory amino acid transporter 4 (Rattus norvegicus); assay: Potency index, ratio of IC50 for WAY-213613 to IC50 for test compound for inhibition of rat EAAT4 expressed in tsA201 cells assessed as reduction in [3H]-D-Asp uptake incubated for 4 mins by scintillation counting method
[8] = target: T5, Excitatory amino acid transporter 4 (Rattus norvegicus, UniProt O35921); assay: Inhibition of rat EAAT4 expressed in tsA201 cells assessed as reduction in [3H]-D-Asp uptake incubated for 4 mins by scintillation counting method; conditions: read-out: IC50
T5 sequence (O35921 whole entry): T4 sequence (whole entry)
In short: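 Rat EAAT4 stably expressed in tsA201 cells, induced with 1 μg/mL tetracycline during overnight plating. [3H]-D-Asp (100 nM) uptake with graded compound concentrations ran for 4 min at 37 °C in HEPES-buffered HBSS, pH 7.4. Uptake was linear at this time. Nonspecific uptake was defined by 3 mM L-Glu. Read-out by scintillation counting. IC50 came from a Hill-equation fit. Three or four independent assays in duplicate.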

[9] = target: T3, Excitatory amino acid transporter 2; assay: Potency index, ratio of IC50 for DL-TBOA to IC50 for test compound for inhibition of human EAAT2 expressed in HEK293 cells assessed as reduction in [3H]-D-Asp uptake incubated for 4 mins by scintillation counting method; in short: as §2
[10] = target: T6, Excitatory amino acid transporter 3 (Homo sapiens) (UniProt P43005); assay: Potency index, ratio of IC50 for WAY-213613 to IC50 for test compound for inhibition of human EAAT3 expressed in HEK293 cells assessed as reduction in [3H]-D-Asp uptake incubated for 4 mins by scintillation counting method
T6 sequence (whole entry): T2 sequence (P43005 whole entry)

[11] = target: T6, Excitatory amino acid transporter 3 (Homo sapiens); assay: Potency index, ratio of IC50 for DL-TBOA to IC50 for test compound for inhibition of human EAAT3 expressed in HEK293 cells assessed as reduction in [3H]-D-Asp uptake incubated for 4 mins by scintillation counting method; in short: as §2
[12] = target: T3, Excitatory amino acid transporter 2; assay: Inhibition of human EAAT2 expressed in HEK293 cells assessed as reduction in [3H]-D-Asp uptake incubated for 4 mins by scintillation counting method; conditions: read-out: IC50
In short: as §1, with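 “time. Nonspecific uptake was defined with 3 mM L-Glu.” for “time.”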

[13] = target: T6, Excitatory amino acid transporter 3 (Homo sapiens); assay: Potency index, ratio of IC50 for NBI59159 to IC50 for test compound for inhibition of human EAAT3 expressed in HEK293 cells assessed as reduction in [3H]-D-Asp uptake incubated for 4 mins by scintillation counting method
[14] = target: T1, Excitatory amino acid transporter 1; assay: Potency index, ratio of IC50 for NBI59159 to IC50 for test compound for inhibition of human EAAT1 expressed in HEK293 cells assessed as reduction in [3H]-D-Asp uptake incubated for 4 mins by scintillation counting method
[15] = target: T3, Excitatory amino acid transporter 2; assay: Potency index, ratio of IC50 for NBI59159 to IC50 for test compound for inhibition of human EAAT2 expressed in HEK293 cells assessed as reduction in [3H]-D-Asp uptake incubated for 4 mins by scintillation counting method
[16] = target: T1, Excitatory amino acid transporter 1; assay: Inhibition of human EAAT1 expressed in HEK293 cells assessed as reduction in EC80 L-glutamate-induced response at 300 uM pre-incubated before L-glutamate addition by fluorescence-based FLIPR membrane potential blue assay
In short: (§3)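 Stably transfected HEK293 cells expressing human EAAT1, EAAT2 or EAAT3, plated the day before on poly-D-lysine-coated plates. Cells were loaded with FMP dye (0.5 mg/mL) in NaCl/KCl/HEPES/glucose buffer, pH 7.4, for 30 min at 37 °C, with test compound at 300 μM present. L-Glu at its EC80 for each transporter was then added. Emission at 565 nm (excitation 525 nm) was read up to 90 s. Three independent experiments in triplicate.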

[17] = target: T1, Excitatory amino acid transporter 1; assay: Substrate activity at human EAAT1 expressed in HEK293 cells assessed as increase in fluorescence level at 300 uM incubated for 30 mins by fluorescence-based FLIPR membrane potential blue assay
In short: (§4)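 Human EAAT1-, EAAT2- or EAAT3-HEK293 cells were loaded with FMP dye (0.5 mg/mL) in Na+-containing HEPES buffer, pH 7.4, for 30 min at 37 °C. Test compound was then added alone to an assay concentration of 300 μM. Fluorescence (ex 525/em 565 nm) was recorded before addition and up to 90 s after. Three independent experiments in triplicate.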

[18] = target: T3, Excitatory amino acid transporter 2; assay: Inhibition of human EAAT2 expressed in HEK293 cells assessed as reduction in EC80 L-glutamate-induced response at 300 uM co-applied with L-glutamate addition by fluorescence-based FLIPR membrane potential blue assay
[19] = target: T6, Excitatory amino acid transporter 3 (Homo sapiens); assay: Substrate activity at human EAAT3 expressed in HEK293 cells assessed as increase in fluorescence level at 300 uM incubated for 30 mins by fluorescence-based FLIPR membrane potential blue assay; in short: as §4
[20] = target: T6, Excitatory amino acid transporter 3 (Homo sapiens); assay: Inhibition of human EAAT3 expressed in HEK293 cells assessed as reduction in EC80 L-glutamate-induced response at 300 uM pre-incubated before L-glutamate addition by fluorescence-based FLIPR membrane potential blue assay; in short: as §3
[21] = target: T3, Excitatory amino acid transporter 2; assay: Inhibition of human EAAT2 expressed in HEK293 cells assessed as reduction in EC80 L-glutamate-induced response at 300 uM pre-incubated before L-glutamate addition by fluorescence-based FLIPR membrane potential blue assay; in short: as §3
[22] = target: T3, Excitatory amino acid transporter 2; assay: Substrate activity at human EAAT2 expressed in HEK293 cells assessed as increase in fluorescence level at 300 uM incubated for 30 mins by fluorescence-based FLIPR membrane potential blue assay; in short: as §4

T1 sequence (P43003 whole entry): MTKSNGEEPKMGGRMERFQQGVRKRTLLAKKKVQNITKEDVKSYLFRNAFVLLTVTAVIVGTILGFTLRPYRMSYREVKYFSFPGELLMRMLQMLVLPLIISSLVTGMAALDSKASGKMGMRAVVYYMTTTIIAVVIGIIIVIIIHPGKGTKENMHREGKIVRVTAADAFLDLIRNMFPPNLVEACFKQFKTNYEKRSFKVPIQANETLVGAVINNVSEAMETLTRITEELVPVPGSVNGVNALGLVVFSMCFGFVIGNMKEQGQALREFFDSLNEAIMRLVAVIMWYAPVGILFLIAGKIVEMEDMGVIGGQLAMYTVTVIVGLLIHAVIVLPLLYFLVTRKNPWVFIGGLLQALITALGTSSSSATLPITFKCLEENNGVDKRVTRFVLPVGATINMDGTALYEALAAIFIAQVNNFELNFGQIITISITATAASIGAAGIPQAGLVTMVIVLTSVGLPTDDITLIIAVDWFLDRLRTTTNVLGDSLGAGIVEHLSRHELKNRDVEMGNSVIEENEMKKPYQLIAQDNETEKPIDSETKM
T3 sequence (P43004 whole entry): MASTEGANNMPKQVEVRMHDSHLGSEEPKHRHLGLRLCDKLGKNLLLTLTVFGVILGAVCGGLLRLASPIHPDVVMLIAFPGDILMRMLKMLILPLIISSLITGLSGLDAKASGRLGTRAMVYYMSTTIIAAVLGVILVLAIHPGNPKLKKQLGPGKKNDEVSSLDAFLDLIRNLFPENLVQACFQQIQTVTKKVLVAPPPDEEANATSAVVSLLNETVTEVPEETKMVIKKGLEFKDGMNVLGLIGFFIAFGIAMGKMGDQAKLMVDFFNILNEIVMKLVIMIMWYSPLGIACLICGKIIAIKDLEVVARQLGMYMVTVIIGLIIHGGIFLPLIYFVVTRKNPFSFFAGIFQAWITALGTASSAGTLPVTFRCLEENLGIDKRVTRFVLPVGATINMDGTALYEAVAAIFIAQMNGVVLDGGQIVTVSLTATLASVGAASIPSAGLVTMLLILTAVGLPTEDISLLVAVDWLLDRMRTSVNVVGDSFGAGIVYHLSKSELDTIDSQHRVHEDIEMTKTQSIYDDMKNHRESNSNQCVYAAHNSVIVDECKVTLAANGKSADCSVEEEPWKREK

| SMILES | IC50 [1] [µM] | Ratio IC50 [2] | IC50 [3] [µM] | Ratio IC50 [5] | IC50 [8] [µM] | Ratio IC50 [9] | Ratio IC50 [11] | IC50 [12] [µM] | inhibition [16] | Activity [17] | inhibition [18] | Activity [19] | inhibition [20] | inhibition [21] | Activity [22] | further results |
| --- | --- | --- | --- | --- | --- | --- | --- | --- | --- | --- | --- | --- | --- | --- | --- | --- |
| N[C@H](C(=O)O)[C@H](OCc1ccccc1)C(=O)Nc1ccc(Oc2cc(F)c(F)cc2Br)cc1 | 0.011 | 190 | 0.094 | 16 | 0.14 | 53 | 40 | 0.036 | – | – | – | – | – | – | – | Ratio IC50 [4]: 2; Ratio IC50 [6]: 78; Ratio IC50 [7]: 11; Ratio IC50 [10]: 20 |
| N[C@H](C(=O)O)[C@H](OCc1ccccc1)C(=O)Nc1ccc2c(c1)Cc1ccccc1-2 | 0.012 | 180 | 0.055 | 29 | 0.08 | 40 | 69 | 0.047 | – | – | – | – | – | – | – | Ratio IC50 [13]: 1.6; Ratio IC50 [14]: 83; Ratio IC50 [15]: 30 |
| N[C@H](C(=O)O)[C@H](OCC1CCC1)C(=O)O | 1.7 | – | 2.1 | – | 3 | – | – | 0.69 | Active | inactive | Active | inactive | Active | Active | inactive | – |
| N[C@H](C(=O)O)[C@H](OCc1ccoc1)C(=O)O | 1.3 | – | 1.2 | – | 3.1 | – | – | 0.76 | Active | inactive | Active | inactive | Active | Active | inactive | – |
| N[C@H](C(=O)O)[C@H](OCc1ccsc1)C(=O)O | 1.6 | – | 0.86 | – | 5 | – | – | 0.92 | Active | inactive | Active | inactive | Active | Active | inactive | – |
| N[C@H](C(=O)O)[C@H](OCC1CCCCCC1)C(=O)O | 2.2 | – | 11 | – | 7.8 | – | – | 2.4 | Active | inactive | Active | inactive | Active | Active | inactive | – |
